# Source: ChEMBL document CHEMBL1126317, “2-(aminoalkyl)-5-nitropyrazolo[3,4,5-kl]acridines, a new class of anticancer agents” (1992)
# Experiments:
# Assay type in all cases: functional
# Mus musculus [1] = test: In vivo antitumor activity of the compound(ip, 6.25 mg/kg for 5 days) against CD2F1 mice implanted intraperitoneally with P388 leukemia cells.; settings: route intraperitoneal
# Mus musculus [2] = test: In vivo antitumor activity of the compound(ip, 6.25 mg/kg for 5 days) against CD2F1 mice implanted intraperitoneally with P388 leukemia cells; Day 30 survivors=6/6; settings: route intraperitoneal
# L1210 = test: In vitro antitumor activity against L1210 leukemia cell line.; settings: Mus musculus, read-out: ID50 (the source's name)
# HCT-8 = test: In vitro antitumor activity against HCT-8 colon cancer cell line.; settings: Homo sapiens, read-out: ID50 (the source's name)
# Mus musculus [3] = test: In vivo antitumor activity of the compound(ip, 3.12 mg/kg for 5 days) against CD2F1 mice implanted intraperitoneally with P388 leukemia cells.; settings: route intraperitoneal
# Mus musculus [4] = test: In vivo antitumor activity of the compound(ip, 3.12 mg/kg for 5 days) against CD2F1 mice implanted intraperitoneally with P388 leukemia cells; Day 30 survivors=4/6; settings: route intraperitoneal
# [5] = Ratio of the ID50's showing antitumor activity against HCT-8 and L1210 leukemia cell lines.
# Method in brief: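 Ratio taken as ID50 in HCT-8 cells divided by ID50 in L1210 cells, both ID50s expressed as molar concentrations.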
# Mus musculus [6] = test: In vivo antitumor activity of the compound(ip, 12.5 mg/kg for 5 days) against CD2F1 mice implanted intraperitoneally with P388 leukemia cells; Day 30 survivors=2/6; settings: route intraperitoneal
# Mus musculus [7] = test: In vivo antitumor activity of the compound(ip, 12.5 mg/kg for 5 days) against CD2F1 mice implanted intraperitoneally with P388 leukemia cells.; settings: route intraperitoneal
# Mus musculus [8] = test: In vivo antitumor activity of the compound(ip, 6.25 mg/kg for 5 days) against CD2F1 mice implanted intraperitoneally with P388 leukemia cells; Day 30 survivors=5/6; settings: route intraperitoneal
# Mus musculus [9] = test: In vivo antitumor activity of the compound(ip, 12.5 mg/kg for 5 days) against CD2F1 mice implanted intraperitoneally with P388 leukemia cells; Day 30 survivors=3/6; settings: route intraperitoneal
# Mus musculus [10] = test: In vivo antitumor activity of the compound(ip, 3 mg/kg for 5 days) against CD2F1 mice implanted intraperitoneally with P388 leukemia cells.; settings: route intraperitoneal
# Mus musculus [11] = test: In vivo antitumor activity of the compound(ip, 3.12 mg/kg for 5 days) against CD2F1 mice implanted intraperitoneally with P388 leukemia cells; Day 30 survivors=1/6; settings: route intraperitoneal
SMILES,IC50 (L1210),IC50 (HCT-8),Ratio [5],also measured
CS(=O)(=O)O.O=[N+]([O-])c1ccc2c3c(c4cc(O)ccc4nc13)NN2CCNCCO,4.8 nM,–,–,T/C (Mus musculus [1]): 275%; Activity (Mus musculus [2]): 6
CCN(CC)CCN1Nc2c3cc(OC(C)=O)ccc3nc3c([N+](=O)[O-])ccc1c23.CS(=O)(=O)O,3.8 nM,5.3 nM,1.4,T/C (Mus musculus [3]): 283%; Activity (Mus musculus [4]): 4
CCN(CC)CCN1Nc2c3cc(O[Si](C)(C)C(C)(C)C)ccc3nc3c([N+](=O)[O-])ccc1c23.CS(=O)(=O)O,1.7 nM,–,–,Activity (Mus musculus [6]): 2; T/C (Mus musculus [7]): 228%
CCN(CC)CCN1Nc2c3cc(OC(=O)C(C)(C)C)ccc3nc3c([N+](=O)[O-])ccc1c23.CS(=O)(=O)O,1 nM,9.7 nM,0.97,T/C (Mus musculus [1]): 283%; Activity (Mus musculus [8]): 5
CCN(CC)CCN1Nc2c3c(Cl)c(OC)ccc3nc3c([N+](=O)[O-])ccc1c23.CS(=O)(=O)O,61 nM,–,–,Activity (Mus musculus [9]): 3; T/C (Mus musculus [7]): 230%
CCN(CC)CCN1Nc2c3cc(O)ccc3nc3c([N+](=O)[O-])ccc1c23.CS(=O)(=O)O,2 nM,13 nM,6.5,T/C (Mus musculus [10]): 180%
CC(=O)Oc1ccc2c(c1)-c1nn(CCN3CCCC3)c3ccc([N+](=O)[O-])c(c13)N2.CS(=O)(=O)O,2.2 nM,–,–,T/C (Mus musculus [3]): 236%; Activity (Mus musculus [11]): 1
